Results on twelve compounds are retold here after ChEMBL document CHEMBL1799944, “New 2-heterocyclyl-imidazo[2,1-i]purin-5-one derivatives as potent and selective human A3 adenosine receptor antagonists” (J Med Chem, 2011).

Data set [1] addresses T1, Adenosine receptor A2b (Homo sapiens) (UniProt P29275).
T1 sequence (whole entry): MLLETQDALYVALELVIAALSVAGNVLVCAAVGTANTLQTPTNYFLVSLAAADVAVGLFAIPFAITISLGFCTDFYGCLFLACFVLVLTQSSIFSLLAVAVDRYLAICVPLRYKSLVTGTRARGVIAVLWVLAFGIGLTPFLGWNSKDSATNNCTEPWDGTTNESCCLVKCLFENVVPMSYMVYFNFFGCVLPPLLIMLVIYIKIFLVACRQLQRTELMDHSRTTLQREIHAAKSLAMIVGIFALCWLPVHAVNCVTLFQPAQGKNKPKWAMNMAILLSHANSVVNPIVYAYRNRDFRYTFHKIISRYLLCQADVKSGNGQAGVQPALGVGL
The data set is described as follows: Antagonist activity human adenosine A2B receptor expressed in CHO cells assessed as inhibition of NECA-mediated [3H]cAMP accumulation at =<5000 nM after 150 mins by scintillation counter. Type of data set: functional, cell-based. Put shortly: (§1)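 Intact CHO cells expressing hA2B (1 x 10^6 cells/assay), preincubated 10 min at 37 °C in saline buffer pH 7.4 with 2 IU/mL adenosine deaminase and Ro 20-1724. Antagonism of 100 nM NECA-stimulated cAMP rise. Stopped with cold 6% TCA, ether-extracted. cAMP measured by competition binding with [3H]cAMP and beef adrenal binding protein (4 °C, 150 min), charcoal separation, scintillation counting. IC50 by sigmoid nonlinear regression, mean ± SEM.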
(In general: Cyclic AMP is a second messenger, typically raised through Gs and lowered through Gi signalling.)

For data set [2], the target named is T2, Adenosine receptor A1 (Homo sapiens) (UniProt P30542).
T2 sequence (whole entry): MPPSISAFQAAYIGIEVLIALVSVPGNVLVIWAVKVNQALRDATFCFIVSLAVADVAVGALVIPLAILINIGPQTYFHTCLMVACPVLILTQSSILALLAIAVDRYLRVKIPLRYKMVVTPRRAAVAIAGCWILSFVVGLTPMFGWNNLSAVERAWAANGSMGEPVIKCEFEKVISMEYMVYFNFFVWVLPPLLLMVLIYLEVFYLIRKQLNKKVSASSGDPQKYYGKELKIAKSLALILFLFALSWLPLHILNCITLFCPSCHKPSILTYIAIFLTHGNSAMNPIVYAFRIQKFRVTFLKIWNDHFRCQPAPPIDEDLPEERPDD
The data set is described as follows: Displacement of [3H]DPCPX from human adenosine A1 receptor expressed in CHO cells at =<5000 nM after 120 mins by scintillation spectrometry. Type of data set: cell-based. Summed up:
(§2)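 hA1 CHO membranes (50 μg protein/assay) in 50 mM Tris HCl pH 7.4, pretreated with adenosine deaminase 2 UI/mL for 30 min at 37 °C. Incubated with 1 nM [3H]DPCPX plus 6-8 ligand concentrations for 120 min at 25 °C. Nonspecific binding defined with 1 μM DPCPX. Ki from IC50 by Cheng-Prusoff; geometric means with 95% confidence limits.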

The target of data set [3] is T3, Adenosine receptor A2a (Homo sapiens, UniProt P29274). As to the kind of experiment: Displacement of [3H]ZM 241385 from human adenosine A2A receptor expressed in CHO cells after 60 mins by scintillation spectrometry. Type of data set: cell-based.
The next data set deals with T4, Adenosine receptor A1 (Homo sapiens, UniProt P30542).
T4 sequence (P30542 whole entry): T2 sequence (whole entry)
The data set is described as follows: Displacement of [3H]DPCPX from human adenosine A1 receptor expressed in CHO cells after 120 mins by scintillation spectrometry. The format is cell-based. Summed up:
as §2
Background: Displacement assays read how much labelled ligand stays bound in the presence of the test substance.

The target in the next data set is T5, Adenosine receptor A2b (Homo sapiens, UniProt P29275).
T5 sequence (P29275 whole entry): T1 sequence (whole entry)
The data set is described as follows: Antagonist activity human adenosine A2B receptor expressed in CHO cells assessed as inhibition of NECA-mediated [3H]cAMP accumulation after 150 mins by scintillation counter. The format is functional, cell-based. Put shortly:
as §1

Data set [4] has as its target T6, Adenosine receptor A3 (Homo sapiens, UniProt P0DMS8).
T6 sequence (P0DMS8 whole entry): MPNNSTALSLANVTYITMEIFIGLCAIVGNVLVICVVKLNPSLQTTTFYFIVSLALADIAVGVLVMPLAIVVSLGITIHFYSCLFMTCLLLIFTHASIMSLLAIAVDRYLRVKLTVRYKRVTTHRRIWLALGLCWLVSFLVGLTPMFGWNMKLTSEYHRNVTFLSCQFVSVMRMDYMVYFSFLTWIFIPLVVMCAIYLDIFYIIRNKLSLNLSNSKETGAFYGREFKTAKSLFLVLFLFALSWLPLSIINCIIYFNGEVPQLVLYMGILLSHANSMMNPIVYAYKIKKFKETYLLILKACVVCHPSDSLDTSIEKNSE
The data set is described as follows: Displacement of [3H]MRE 3008F20 from human adenosine A3 receptor expressed in CHO cells after 120 mins by scintillation spectrometry. Type of data set: cell-based. Put shortly: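 Membranes from hA3 CHO cells (50 μg protein/assay) in 50 mM Tris HCl, 10 mM MgCl2, 1 mM EDTA pH 7.4, adenosine deaminase-treated. Incubated with 1 nM [3H]MRE 3008F20 and 6-8 ligand concentrations, 120 min at 4 °C. Nonspecific defined with 1 μM MRE 3008F20 (~25% of total). GF/B filtration, three ice-cold washes, scintillation counting. Ki via Cheng-Prusoff; geometric mean, 95% confidence limits, n = 3-6.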

In data set [5] the target is Adenosine receptors; A1 & A3 (Homo sapiens) (UniProt P30542+P0DMS8). The data set is described as follows: Ratio of Ki for human adenosine A1 receptor to Ki for human adenosine A3 receptor.
In data set [6] the target is T3, Adenosine receptor A2a. The data set is described as follows: Displacement of [3H]ZM 241385 from human adenosine A2A receptor expressed in CHO cells at <=5000 nM after 60 mins by scintillation spectrometry. Type of data set: cell-based.
The target of data set [7] is T6, Adenosine receptor A3. As to the kind of experiment: Inverse agonist activity at human recombinant A3 adenosine receptor expressed CHO cells by [35S]GTPgammaS binding assay. The format is functional, cell-based. For orientation: GTPγS is a poorly hydrolysed GTP analogue; its binding reports G protein activation.
The species entered for the next data set is Homo sapiens. The data set is described as follows: Ratio of Ki for human adenosine A2A receptor to Ki for human adenosine A3 receptor.
In data set [8] the target is T6, Adenosine receptor A3. The data set is described as follows: Antagonist activity human adenosine A3 receptor expressed in CHO cells assessed as blockade of Cl-IB-MECA-mediated inhibition of forskolin-stimulated [3H]cAMP accumulation after 150 mins by scintillation counter. The format is functional, cell-based. Summed up:
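hA3-expressing CHO cells (1 x 10^6 cells/assay), preincubated 10 min at 37 °C in saline buffer pH 7.4 with adenosine deaminase 2 IU/mL and Ro 20-1724. Antagonism of 100 nM Cl-IB-MECA inhibition of cAMP in presence of 1 μM forskolin. Stopped with cold TCA. cAMP by [3H]cAMP competition protein binding (4 °C, 150 min), scintillation counting. IC50 from sigmoid nonlinear regression, mean ± SEM.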

Data set [9] can be described thus: Solubility of compound in water. Type of data set: physicochemical.

T3 sequence (P29274 whole entry): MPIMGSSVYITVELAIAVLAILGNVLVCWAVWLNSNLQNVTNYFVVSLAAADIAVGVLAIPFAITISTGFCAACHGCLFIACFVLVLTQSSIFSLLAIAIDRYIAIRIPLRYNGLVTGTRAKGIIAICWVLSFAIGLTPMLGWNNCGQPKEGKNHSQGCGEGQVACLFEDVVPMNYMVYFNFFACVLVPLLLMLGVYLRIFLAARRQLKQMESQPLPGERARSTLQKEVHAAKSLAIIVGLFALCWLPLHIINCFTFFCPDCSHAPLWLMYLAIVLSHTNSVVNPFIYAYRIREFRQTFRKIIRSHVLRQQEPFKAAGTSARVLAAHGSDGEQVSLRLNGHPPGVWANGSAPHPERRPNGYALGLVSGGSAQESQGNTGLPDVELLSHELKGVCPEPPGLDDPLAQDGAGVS

For the compound `C=CCN1C(=O)N2CC(C)N=C2c2[nH]c(-c3cc(C)n(C)n3)nc21` (racemic), the inhibition – broadly, the change of the read-out against control, counted positive when it falls – in data set [1] came to 9%; in data set [2], 13%; on Adenosine receptor A2a [6] it was 1%. For the same compound, the Ki (as a rule, a dissociation constant, usually derived from enzyme kinetics or from competition with a known ligand) on Adenosine receptor A2a [3] was greater than 5000 nM; at Adenosine receptor A1, greater than 5000 nM; at Adenosine receptor A3 [4], 13.9 nM. Also, the half-maximal inhibitory concentration (IC50) (as a rule, the concentration that gives 50% inhibition) at Adenosine receptor A2b is greater than 5000 nM. In addition, the Ratio Ki in data set [5] is greater than 359.
Take `C=CCN1C(=O)N2CC(C)N=C2c2[nH]c(-c3cc(OCc4ccccc4)nn3C)nc21` (racemic): the inhibition in [1] was 17%; in data set [2] it was 47%; on Adenosine receptor A2a [6] it was 25%. In addition, the figures for the inhibition constant (Ki) at Adenosine receptor A2a [3], at Adenosine receptor A1 and at Adenosine receptor A3 [4] were greater than 5000 nM, greater than 5000 nM and 24.7 nM, respectively. Besides, at Adenosine receptor A2b, the IC50 was greater than 5000 nM. The Ratio Ki in [5] was 202.
`CC[C@@H]1CN2C(=O)N(C)c3nc(-c4cc(Cl)cc(Cl)c4Cl)[nH]c3C2=N1`: the IC50 at Adenosine receptor A3 [7] is 4 nM.
With `Cc1cc(-c2nc3c([nH]2)C2=NC(C)CN2C(=O)N3Cc2ccccc2)nn1C` (stereo not drawn), the inhibition in [1] worked out at 24%; in data set [2] it was 22%; on Adenosine receptor A2a [6], 9%. Moreover, the inhibition constant (Ki) at Adenosine receptor A2a [3] was greater than 5000 nM; on Adenosine receptor A1, greater than 5000 nM; on Adenosine receptor A3 [4], 12.2 nM. Also, the IC50 at Adenosine receptor A2b is greater than 5000 nM. The figures for the Ratio Ki (in the data set listed under Homo sapiens; in [5]) were 330 and greater than 400, respectively.
Turning to `C=CCN1C(=O)N2CC(C)N=C2c2[nH]c(-c3cc(OC)nn3C)nc21` (racemic), the results for the inhibition (in data set [1]; in data set [2]; at Adenosine receptor A2a [6]) were 13%, 30% and 1%, respectively. For the same compound, the Ki on Adenosine receptor A2a [3] is greater than 5000 nM; on Adenosine receptor A1 it was greater than 5000 nM; at Adenosine receptor A3 [4], 2.36 nM. Besides, the half-inhibitory concentration (IC50) on Adenosine receptor A3 [8] is 14.5 nM; on Adenosine receptor A2b, greater than 5000 nM. The Ratio Ki (in the data set listed under Homo sapiens; in data set [5]) was 2100 in each case.
As to `C=CCN1C(=O)N2CC(C)N=C2c2[nH]c(-c3cc(C)nn3C)nc21` (racemic), the inhibition in data set [1] was 30%; on Adenosine receptor A2a [6], 7%. Further, the values for the Ki on Adenosine receptor A2a [3], at Adenosine receptor A1 and on Adenosine receptor A3 [4] were greater than 5000 nM, 2040 nM and 4.56 nM, respectively. Also, the IC50 was 34.2 nM on Adenosine receptor A3 [8] and greater than 5000 nM at Adenosine receptor A2b. In addition, in data set [5], the Ratio Ki came to 450.
Take `CCC1CN2C(=O)N(Cc3ccccc3)c3nc(-c4cc(C)n(C)n4)[nH]c3C2=N1` (racemic): the figures for the inhibition (in data set [1]; in data set [2]; at Adenosine receptor A2a [6]) were 27%, 28% and 13%, respectively. Moreover, the values for the Ki at Adenosine receptor A2a [3], at Adenosine receptor A1 and on Adenosine receptor A3 [4] were greater than 5000 nM, greater than 5000 nM and 15 nM, respectively. The IC50 on Adenosine receptor A2b was greater than 5000 nM. Moreover, the Ratio Ki in the data set filed under Homo sapiens was 330.
In the case of `CCC1CN2C(=O)N(Cc3ccccc3)c3nc(-c4cc(OC)nn4C)[nH]c3C2=N1` (racemic), the inhibition is 22% in [1] and 9% on Adenosine receptor A2a [6]. Besides, the inhibitory constant (Ki) at Adenosine receptor A2a [3] was greater than 5000 nM; on Adenosine receptor A1, 405 nM; at Adenosine receptor A3 [4], 3.85 nM. The figures for the IC50 on Adenosine receptor A3 [8] and at Adenosine receptor A2b were 20.4 nM and greater than 5000 nM, respectively. In data set [5], the Ratio Ki stood at 105.
In the case of `C=CCN1C(=O)N2CC(CC)N=C2c2[nH]c(-c3cc(C)n(C)n3)nc21` (racemic), the inhibition in data set [1] turned out to be 16%; in data set [2] it was 20%; on Adenosine receptor A2a [6], 1%. For the same compound, the results for the inhibition constant Ki at Adenosine receptor A2a [3], at Adenosine receptor A1 and on Adenosine receptor A3 [4] were greater than 5000 nM, greater than 5000 nM and 12.5 nM, respectively. Moreover, the IC50 at Adenosine receptor A2b is greater than 5000 nM. For the same compound, the Ratio Ki in the data set filed under Homo sapiens stood at 330.
As to `C=CCN1C(=O)N2CC(C)N=C2c2[nH]c(-c3cc(OC)no3)nc21` (racemic), the inhibition turned out to be 13% in data set [1], 26% in [2] and 11% on Adenosine receptor A2a [6]. The Ki is greater than 5000 nM on Adenosine receptor A2a [3], greater than 5000 nM on Adenosine receptor A1 and 3.58 nM at Adenosine receptor A3 [4]. Besides, the IC50 is 24.2 nM on Adenosine receptor A3 [8] and greater than 5000 nM at Adenosine receptor A2b. The Ratio Ki in data set [5] was greater than 1400.
On to `COc1cc(-c2nc3c([nH]2)C2=NC(C)CN2C(=O)N3Cc2ccccc2)on1` (racemic), for which the inhibition in data set [1] worked out at 11%; in [2], 35%; at Adenosine receptor A2a [6], 5%. The Ki on Adenosine receptor A2a [3] was greater than 5000 nM; on Adenosine receptor A1 it was greater than 5000 nM; at Adenosine receptor A3 [4] it was 2.68 nM. The half-maximal inhibitory concentration (IC50) on Adenosine receptor A3 [8] was 20.4 nM; at Adenosine receptor A2b it was greater than 5000 nM. Moreover, the results for the Ratio Ki (in the data set filed under Homo sapiens; in [5]) were greater than 1800 and 1800, respectively.
With `CCCN1C(=O)N2C[C@@H](CC)N=C2c2[nH]c(C34CCC(O)(CC3)CC4)nc21`, the solubility – broadly, how much of the substance goes into solution per volume – in data set [9] is greater than 100 mg/mL.
